Calls of active or inactive are those of the source. No cut-off for these calls is given here.
What was measured:
HT-29 [1] = test: Cell cycle arrest in human HT-29 cells assessed as accumulation of cells at G2/M phase after 24 hrs by propidium iodide staining-based flow cytometric analysis; format: functional
HT-29 [2] = test: Cell cycle arrest in human HT-29 cells assessed as accumulation of cells at G1 phase at 350 nM after 24 hrs by propidium iodide staining-based flow cytometric analysis (reference value: 75.1 +/- 1.1%); format: functional
518A2 [3] = test: Induction of apoptosis in human 518A2 cells at 100 nM after 24 hrs by TUNEL assay relative to control; format: functional
HT-29 [4] = test: Cell cycle arrest in human HT-29 cells assessed as accumulation of cells at G2/M phase at 100 nM after 24 hrs by propidium iodide staining-based flow cytometric analysis (reference value: 11.4 +/- 1.4%); format: functional
518A2 [5] = test: Effect on F-actin in human 518A2 cells assessed as thick stress fibers formation at 100 nM after 3 hrs by DAPI staining-based fluorescence microscopic analysis; format: cell-based
Method in brief: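 518A2 melanoma cells were treated with 100 nM for 3 h. Filamentous actin was fluorescence-labelled, nuclei were counterstained with DAPI, and the cells were imaged by fluorescence microscopy. Images come from two independent experiments.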

HT-29 [6] = test: Cell cycle arrest in human HT-29 cells assessed as accumulation of cells at sub G1 phase at 250 nM after 24 hrs by propidium iodide staining-based flow cytometric analysis (reference value: 1.2 +/- 0.3%); format: functional
HT-29 [7] = test: Cell cycle arrest in human HT-29 cells assessed as accumulation of cells at G2/M phase at 350 nM after 24 hrs by propidium iodide staining-based flow cytometric analysis (reference value: 11.4 +/- 1.4%); format: functional
HT-29 [8] = test: Cell cycle arrest in human HT-29 cells assessed as accumulation of cells at S phase at 350 nM after 24 hrs by propidium iodide staining-based flow cytometric analysis (reference value: 12.3 +/- 0.4%); format: functional
[9] = Antiproliferative activity against human A2780cis cells after 72 hrs by SRB assay; format: functional, cell-based
Method in brief: (§1)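 Ovarian A2780 and cisplatin-resistant A2780cis cells were exposed for 72 h and stained with SRB. IC50 comes from dose-response curves, as means±SD of three independent experiments. Final DMSO was below 1%, with matched vehicle controls.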

EA.hy 926 [10] = test: Cytotoxicity against human EAhy926 cells at 100 nM after 24 hrs by MTT assay relative to control; format: cell-based; settings: ea.hy 926, 24 h, 0.1 µM
HT-29 [11] = test: Cell cycle arrest in human HT-29 cells assessed as accumulation of cells at G2/M phase at 250 nM after 24 hrs by propidium iodide staining-based flow cytometric analysis (reference value: 11.4 +/- 1.4%); format: functional
518A2 [12] = test: Antimigratory activity against human 518A2 cells at 50 nM after 48 hrs by wound healing assay; format: functional, cell-based
HCT-116 = test: Antiproliferative activity against human HCT116 cells after 72 hrs by MTT assay; format: functional, cell-based; settings: HCT-116, 72 h
Method in brief: (§2)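 MTT read-out after 72 h of continuous exposure. Viability is expressed as percentage of viable cells relative to untreated controls. IC50 comes from dose-response curves. Values are means±SD of four independent experiments (two for some entries). DMSO was below 1%, with vehicle controls at equal DMSO. Precipitation was excluded spectrometrically and microscopically.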

HT-29 [13] = test: Cell cycle arrest in human HT-29 cells assessed as accumulation of cells at sub G1 phase at 350 nM after 24 hrs by propidium iodide staining-based flow cytometric analysis (reference value: 1.2 +/- 0.3%); format: functional
[14] = Antiproliferative activity against human KB-V1/Vbl cells after 72 hrs by MTT assay; format: functional, cell-based; method in brief: as §2
HT-29 [15] = test: Antiproliferative activity against human HT-29 cells after 72 hrs by MTT assay; format: functional, cell-based; settings: HT-29, 72 h; method in brief: as §2
518A2 [16] = test: Antiproliferative activity against human 518A2 cells after 72 hrs by MTT assay; format: functional, cell-based; settings: for IC50: 518A2, 72 h; method in brief: as §2
PANC-1 = test: Antiproliferative activity against human PANC1 cells after 72 hrs by MTT assay; format: functional, cell-based; settings: PANC-1, 72 h; method in brief: as §2
HT-29 [17] = test: Cell cycle arrest in human HT-29 cells assessed as accumulation of cells at S phase at 100 nM after 24 hrs by propidium iodide staining-based flow cytometric analysis (reference value: 12.3 +/- 0.4%); format: functional
EA.hy 926 [18] = test: Antiangiogenic activity against human EAhy926 cells assessed as inhibition of tube formation on matrigel at 100 nM after 24 hrs by light microscopic analysis; format: functional, cell-based
Method in brief: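 Ea.Hy926 endothelial hybrid cells were seeded on matrigel with compound and examined for tubular/cord-like network formation versus untreated controls. Viability under the same conditions was checked in parallel by MTT to exclude cytotoxic effects.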

518A2 [19] = test: Induction of cell cycle arrest in human 518A2 cells; format: functional, cell-based
Chorioallantoic membrane [20] = test: Antiangiogenic activity in Leghorn chicken embryo chorioallantoic membrane assessed as effect on blood vessel length at 5 nmol after 6 hrs by light microscopic analysis; format: functional, tissue-based; settings: Gallus gallus
Method in brief: (§3)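 Fertilized chicken eggs, CAM assay. Compound was applied topically into a small silicon foil ring placed on the CAM. The membrane and its extraembryonal blood vessels were monitored over 24 h, with observations at 6 h and 24 h post application.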

Chorioallantoic membrane [21] = test: Antiangiogenic activity in Leghorn chicken embryo chorioallantoic membrane assessed as reduction in blood vessel area at 5 nmol after 6 hrs by light microscopic analysis relative to control; format: functional, tissue-based; set-up: scale not given: the % may be the effect or the level left; settings: Gallus gallus
Method in brief: (§4)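 The CAM assay was run with topical application into a silicon foil ring atop the CAM of fertilized chicken eggs. Area covered by blood vessels was quantified by fractal analysis relative to control.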

HT-29 [22] = test: Cell cycle arrest in human HT-29 cells assessed as accumulation of cells at G1 phase at 100 nM after 24 hrs by propidium iodide staining-based flow cytometric analysis (reference value: 75.1 +/- 1.1%); format: functional
Tubulin (Homo sapiens) = Tubulin (Homo sapiens) (UniProt P68371+Q9H4B7+P0DPH7+P68366+Q13509+Q71U36+P04350+Q3ZCM7+P07437+P68363+Q9BQE3+Q6PEY2+Q13885+Q9BVA1+Q9BUF5); test: Induction of microtubule disruption in human 518A2 cells at 100 nM after 3 hrs by DAPI staining-based fluorescence microscopic analysis; format: cell-based
Method in brief: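 Microtubule organization in 518A2 melanoma cells was checked by tubulin immunofluorescence staining after 3 h exposure to 100 nM, with DAPI as the nuclear counterstain. Images come from two independent experiments.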

518A2 [23] = test: Induction of apoptosis in human 518A2 cells assessed as accumulation at subG1 phase; format: functional, cell-based
EA.hy 926 [24] = test: Antiproliferative activity against human EAhy926 cells after 72 hrs by MTT assay; format: functional, cell-based; settings: EA.hy 926, 72 h; method in brief: as §2
A2780 = test: Antiproliferative activity against human A2780 cells after 72 hrs by SRB assay; format: functional, cell-based; settings: A2780, 72 h; method in brief: as §1
Chorioallantoic membrane [25] = test: Antiangiogenic activity in Leghorn chicken embryo chorioallantoic membrane assessed as induction of contraction at 5 nmol after 6 to 24 hrs by light microscopic analysis; format: functional, tissue-based; settings: Gallus gallus; method in brief: as §3
HT-29 [26] = test: Cell cycle arrest in human HT-29 cells assessed as accumulation of cells at G1 phase at 250 nM after 24 hrs by propidium iodide staining-based flow cytometric analysis (reference value: 75.1 +/- 1.1%); format: functional
DLD-1 = test: Antiproliferative activity against human DLD1 cells after 72 hrs by MTT assay; format: functional, cell-based; settings: DLD-1, 72 h; method in brief: as §2
Chorioallantoic membrane [27] = test: Antiangiogenic activity in Leghorn chicken embryo chorioallantoic membrane assessed as induction of hemorrhages at 5 nmol after 6 hrs by light microscopic analysis; format: functional, tissue-based; settings: Gallus gallus; method in brief: as §3
Tubulin = Tubulin (Sus scrofa, UniProt P02554+P02550); test: Inhibition of porcine brain tubulin polymerization after 2 hrs
HT-29 [28] = test: Cell cycle arrest in human HT-29 cells assessed as accumulation of cells at sub G1 phase at 100 nM after 24 hrs by propidium iodide staining-based flow cytometric analysis (reference value: 1.2 +/- 0.3%); format: functional
[29] = Toxicity in human A2780 cells xenografted nude mouse at 30 mg/kg administered on every other day and measured after 24 hrs; format: organism-based; settings: in vivo
Chorioallantoic membrane [30] = test: Antiangiogenic activity in Leghorn chicken embryo chorioallantoic membrane assessed as induction of irritation at 5 nmol after 6 to 24 hrs by light microscopic analysis; format: functional, tissue-based; settings: Gallus gallus; method in brief: as §3
Chorioallantoic membrane [31] = test: Antiangiogenic activity in Leghorn chicken embryo chorioallantoic membrane assessed as reduction in size of main blood vessels at 5 nmol after 6 hrs by light microscopic analysis; format: functional, tissue-based; settings: Gallus gallus; method in brief: as §3
HT-29 [32] = test: Cell cycle arrest in human HT-29 cells assessed as accumulation of cells at S phase at 250 nM after 24 hrs by propidium iodide staining-based flow cytometric analysis (reference value: 12.3 +/- 0.4%); format: functional
[33] = Antiproliferative activity against human MCF7/Topo cells after 72 hrs by MTT assay; format: functional, cell-based; method in brief: as §2
Tubulin (Sus scrofa) = Tubulin (Sus scrofa) (UniProt P02554+P02550); test: Inhibition of porcine brain tubulin polymerization at 10 uM after 2 hrs relative to control
Tubulin (Sus scrofa), sequence (P02550 whole entry, looked up): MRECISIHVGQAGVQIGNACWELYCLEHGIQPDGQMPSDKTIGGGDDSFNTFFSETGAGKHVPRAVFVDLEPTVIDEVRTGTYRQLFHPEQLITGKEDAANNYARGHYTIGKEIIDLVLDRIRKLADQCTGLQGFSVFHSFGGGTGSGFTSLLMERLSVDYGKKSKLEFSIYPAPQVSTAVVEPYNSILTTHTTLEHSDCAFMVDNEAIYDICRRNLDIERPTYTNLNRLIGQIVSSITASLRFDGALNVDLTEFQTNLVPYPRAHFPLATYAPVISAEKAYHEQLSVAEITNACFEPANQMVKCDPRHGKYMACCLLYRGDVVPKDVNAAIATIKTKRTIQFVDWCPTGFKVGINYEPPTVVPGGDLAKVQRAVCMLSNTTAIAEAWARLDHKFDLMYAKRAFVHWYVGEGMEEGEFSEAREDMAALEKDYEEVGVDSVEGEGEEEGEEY
Tubulin (Sus scrofa), sequence (P02554 whole entry, looked up): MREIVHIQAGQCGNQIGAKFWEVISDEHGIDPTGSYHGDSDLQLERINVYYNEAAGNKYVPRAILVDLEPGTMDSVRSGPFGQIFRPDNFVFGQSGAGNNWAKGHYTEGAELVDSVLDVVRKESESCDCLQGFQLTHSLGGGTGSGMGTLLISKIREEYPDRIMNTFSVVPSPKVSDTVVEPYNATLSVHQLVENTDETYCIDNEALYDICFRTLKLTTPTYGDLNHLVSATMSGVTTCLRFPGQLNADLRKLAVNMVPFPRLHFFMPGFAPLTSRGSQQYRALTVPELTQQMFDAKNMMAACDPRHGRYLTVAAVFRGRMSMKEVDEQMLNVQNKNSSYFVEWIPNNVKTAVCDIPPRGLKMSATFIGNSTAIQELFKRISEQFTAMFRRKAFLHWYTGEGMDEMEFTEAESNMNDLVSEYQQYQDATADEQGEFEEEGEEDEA
Method in brief: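 In a brief single-concentration run, purified tubulin polymerization was measured at 10 µM and expressed as percent of vehicle-treated controls.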

Chorioallantoic membrane [34] = test: Antiangiogenic activity in Leghorn chicken embryo chorioallantoic membrane assessed as effect on blood vessel length at 2.5 nmol after 6 hrs by light microscopic analysis; format: functional, tissue-based; settings: Gallus gallus; method in brief: as §3
Chorioallantoic membrane [35] = test: Antiangiogenic activity in Leghorn chicken embryo chorioallantoic membrane assessed as induction of hemorrhages at 2.5 nmol after 24 hrs by light microscopic analysis; format: functional, tissue-based; settings: Gallus gallus; method in brief: as §3
Chorioallantoic membrane [36] = test: Antiangiogenic activity in Leghorn chicken embryo chorioallantoic membrane assessed as reduction in blood vessel area at 2.5 nmol after 6 hrs by light microscopic analysis relative to control; format: functional, tissue-based; settings: Gallus gallus; method in brief: as §4
Chorioallantoic membrane [37] = test: Antiangiogenic activity in Leghorn chicken embryo chorioallantoic membrane assessed as disruption of bigger blood vessels at 2.5 nmol after 6 hrs by light microscopic analysis; format: functional, tissue-based; settings: Gallus gallus; method in brief: as §3
Chorioallantoic membrane [38] = test: Antiangiogenic activity in Leghorn chicken embryo chorioallantoic membrane assessed as induction of corrosion at 2.5 nmol after 24 hrs by light microscopic analysis; format: functional, tissue-based; settings: Gallus gallus; method in brief: as §3

For `COc1c(Br)cc(C2C(C#N)=C(N)Oc3c2ccc2ccccc32)cc1Br` (stereo not drawn), the Activity (HT-29 [1]) was “Dose-dependent effect”, the Activity (HT-29 [2]) was 19.9% and the Activity (518A2 [3]) was 46.5%. The Activity (HT-29 [4]) was 26.1%, the Activity (518A2 [5]) was “Active” and the Activity (HT-29 [6]) was 4.4%. The Activity (HT-29 [7]) was 64.3%, the Activity (HT-29 [8]) was 10.6% and the IC50 [9] was 15.8 nM. For the same molecule, the Activity (EA.hy 926 [10]) was > 68%, the Activity (HT-29 [11]) was 55% and the Activity (518A2 [12]) was “Active”. The IC50 (HCT-116) was 19.1 nM, the Activity (HT-29 [13]) was 5.3% and the IC50 [14] was 33.4 nM. The IC50 (HT-29 [15]) was 52.1 nM, the Activity (518A2 [16]) was “Dose-dependent effect” and the IC50 (518A2 [16]) was 24.4 nM. The IC50 (PANC-1) was 14.7 nM, the Activity (HT-29 [17]) was 19.4% and the Activity (EA.hy 926 [18]) was “Active”. The Activity (518A2 [19]) was “inactive”, the Activity (Chorioallantoic membrane [20]) was “Active” and the Activity (Chorioallantoic membrane [21]) was 45%. For the same molecule, the Activity (HT-29 [22]) was 51.8%, the Activity (Tubulin (Homo sapiens)) was “Active” and the Activity (518A2 [23]) was “Active”. For the same molecule, the IC50 (EA.hy 926 [24]) was 15.9 nM, the IC50 (A2780) was 12.1 nM and the Activity (Chorioallantoic membrane [25]) was “Active”. The Activity (HT-29 [26]) was 26.8%, the IC50 (DLD-1) was 39.5 nM and the Activity (Chorioallantoic membrane [27]) was “inactive”. For the same molecule, the I50 (Tubulin) was 13 µM, the Activity (HT-29 [28]) was 2.7% and the Activity [29] was “Toxic”. The Activity (Chorioallantoic membrane [30]) was “Active”, the Activity (Chorioallantoic membrane [31]) was “Active” and the Activity (HT-29 [32]) was 13.9%. The IC50 [33] was 24.8 nM.
`N#CC1=C(N)Oc2c(ccc3ccccc23)C1c1ccc(Cl)c(F)c1` (stereo not drawn) gave an Activity (HT-29 [2]) of 21%, an Activity (HT-29 [4]) of 20.5% and an Activity (HT-29 [6]) of 25%. The Activity (HT-29 [7]) was 34%, the Activity (HT-29 [8]) was 14.9% and the inhibition (Tubulin (Sus scrofa)) was 44.1%. For the same molecule, the IC50 [9] was 57.3 nM, the Activity (HT-29 [11]) was 50.4% and the Activity (HT-29 [13]) was 27%. For the same molecule, the IC50 (HT-29 [15]) was 172 nM, the Activity (518A2 [16]) was “Dose-dependent effect” and the IC50 (518A2 [16]) was 425 nM. It also gave an Activity (HT-29 [17]) of 14.7%, an Activity (HT-29 [22]) of 56% and an IC50 (A2780) of 48.5 nM. The Activity (HT-29 [26]) was 15.4%, the Activity (HT-29 [28]) was 9.3% and the Activity (HT-29 [32]) was 9.4%.
In the case of `COc1ccc(/C=C\c2cc(OC)c(OC)c(OC)c2)cc1O`, the Activity (Chorioallantoic membrane [34]) is reported as “Active”, the Activity (Chorioallantoic membrane [35]) is reported as “Active” and the Activity (Chorioallantoic membrane [36]) is reported as “Active”. For the same molecule, the Activity (Chorioallantoic membrane [37]) was “Active” and the Activity (Chorioallantoic membrane [38]) was “Active”.

— ChEMBL document CHEMBL4330063, “New naphthopyran analogues of LY290181 as potential tumor vascular-disrupting agents” (Eur J Med Chem, 2019)
